In ChEMBL document CHEMBL1135842, “Synthesis and biological activity of polygalloyl-dendrimers as stable tannic acid mimics” (Bioorg Med Chem Lett, 2002) one finds Ts and ED50 data, which are given here for five compounds.

The nature of experiment [1]: The degree of collagen cross-linking by hydrothermal shrinkage temperature was determined. It counts as functional. An outline of the steps: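 Purified skin collagen matrices incubated 48 h at room temperature with samples at 4 mM in 85% glycerol; hydrothermal shrinkage onset temperature (Ts) recorded, with untreated matrix as reference. Means of five experiments with SEM; significance versus tannic acid at p<0.05.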

A short description of experiment [2]: Effective dose required for antioxidant activity was measured as dose giving 50% decolorization of 2,2-diphenyl-1-picryl-hydrazyl (DPPH). It counts as functional. The gist of the method: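 DPPH radical scavenging: compounds serially diluted ([…]), incubated with […] in 75% ethanol for 15 min at room temperature; absorbance read at 550 nm. ED50 (dose giving 50% decolorization) obtained by linear regression of absorbance curves; means of five experiments, SEM reported.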

Molecules are shown by their SMILES.

For `O=C(O)c1cc(OCCNC(=O)c2cc(O)c(O)c(O)c2)cc(OCCNC(=O)c2cc(O)c(O)c(O)c2)c1`, in experiment [1], the Ts was determined as 58.4 °C. This compound yielded an ED50 in experiment [2] of 13.7 µM.
Regarding `O=C(O)c1cc(OCCNC(=O)c2cc(OCCNC(=O)c3cc(O)c(O)c(O)c3)cc(OCCNC(=O)c3cc(O)c(O)c(O)c3)c2)cc(OCCNC(=O)c2cc(OCCNC(=O)c3cc(O)c(O)c(O)c3)cc(OCCNC(=O)c3cc(O)c(O)c(O)c3)c2)c1`, the Ts in experiment [1] is 57.9 °C. The compound also registered an ED50 in experiment [2] of 7.4 µM.
On the same counts, the results for `O=C(O)c1cc(OCCNC(=O)c2cc(OCCNC(=O)c3cc(OCCNC(=O)c4cc(O)c(O)c(O)c4)cc(OCCNC(=O)c4cc(O)c(O)c(O)c4)c3)cc(OCCNC(=O)c3cc(OCCNC(=O)c4cc(O)c(O)c(O)c4)cc(OCCNC(=O)c4cc(O)c(O)c(O)c4)c3)c2)cc(OCCNC(=O)c2cc(OCCNC(=O)c3cc(OCCNC(=O)c4cc(O)c(O)c(O)c4)cc(OCCNC(=O)c4cc(O)c(O)c(O)c4)c3)cc(OCCNC(=O)c3cc(OCCNC(=O)c4cc(O)c(O)c(O)c4)cc(OCCNC(=O)c4cc(O)c(O)c(O)c4)c3)c2)c1` are 57 °C and 4.7 µM.
The corresponding values for `O=C(O)c1cc(O)c(O)c(O)c1` are 57.5 °C and 14.3 µM.
For `O=C(OC[C@H]1O[C@@H](OC(=O)c2cc(O)c(O)c(OC(=O)c3cc(O)c(O)c(O)c3)c2)[C@H](OC(=O)c2cc(O)c(O)c(OC(=O)c3cc(O)c(O)c(O)c3)c2)[C@@H](OC(=O)c2cc(O)c(O)c(OC(=O)c3cc(O)c(O)c(O)c3)c2)[C@@H]1OC(=O)c1cc(O)c(O)c(OC(=O)c2cc(O)c(O)c(O)c2)c1)c1cc(O)c(O)c(OC(=O)c2cc(O)c(O)c(O)c2)c1`, the Ts in experiment [1] is 59.5 °C. The compound further gave an ED50 in experiment [2] of 2.9 µM.
